The source of these data is the EternaBench riboswitch data.

The test system of this data set is MS2 coat protein. Briefly: apparent Kd, MS2 coat protein; higher = weaker binding; RNA-MaP array; FMN 200 µM where present. The essentials: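 Stalled E. coli RNA polymerase produced the designs on Illumina sequencing-chip clusters. SNAP-549-labelled MS2 coat protein was added from 0.7 or 1.5 nM, doubling to 3 µM, without and then with constant ligand, in 100 mM Tris-HCl pH 7.5, 80 mM KCl, 4 mM MgCl2, BSA, DTT, yeast tRNA and Tween-20. The apparent Kd is the median of filtered per-cluster fits of green signal normalised to red-channel RNA signal and control-cluster median Fmax.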

The mark [1] stands for this setting: designed as: ON switch for flavin mononucleotide, no ligand.
Setting [2] is: ligand present: flavin mononucleotide, designed as: ON switch for flavin mononucleotide.
[3] abbreviates: designed as: OFF switch for flavin mononucleotide, no ligand.
Where [4] appears, read: ligand present: flavin mononucleotide, designed as: OFF switch for flavin mononucleotide.

“GGCUGCGUUGUGAAGGAUAUCCGCGUCUGGACAUGAGGAUCACCCAUGUAUGCUUGGAUCGUGCCGGAGAAGGUCACGGGUGAUU”: the apparent Kd – broadly, a dissociation constant that holds for the conditions of the assay – by setting is: under setting [1], 124 nM; under setting [2], 46 nM.
On to “AGCGGCGCGGGCCACCGCAGAACCAGAAGGACAUGAGGAUCACCCAUGUAGCAGAACAGGGCGGUGUAGGAUAUGGCAGGCUCG”, for which the “apparent Kd” value runs as follows: under setting [3], 29.4 nM; under setting [4], 52.3 nM.
For the sequence “GUAGCAUACGGAGGAUAUUCAUACCGGAAACGGACAUGAGGAUCACCCAUGUGGCGAAAGCCUUGGAAGAAGGCCGUAUGCUAC”, the “apparent Kd” value runs as follows: under setting [1], 3.96 nM; under setting [2], 3.55 nM.
As to “AAACAUGUCCGAGGAUAUCUGGAAACAUUUUCAAGAGAAGGCGGACAUGAGGAUCACCCAUGUCUCUCCUCAUCAACUACAUAU”, the “apparent Kd” value is, setting by setting: under setting [3], 8.09 nM; under setting [4], 59.4 nM.
“GUAGCAUACCGAGGAUAUUCAUACAGGAAACAGACAUGAGGAUCACCCAUGUGGCGAAAGCCUUGGGAGAAGGCGGAAUGCUAC”: the “apparent Kd” value runs as follows: under setting [1], 146 nM; under setting [2], 22.7 nM.
On to “CUGAGUAGUCAGGAUAUGUGGUACAAAAGUACUGCAGAAGGGAUUACAUGAGGAUCACCCAUGUUUUCUUCAUG”, for which the “apparent Kd” value under setting [4] was found to be 125 nM.
“CGGUCAUGAGGAUAUCGAGGUUAGUACAUGAGGAUCACCCAUGUUAUCCAGGUGUCGGUUCGAGAAGGCAUGUCCG”: the “apparent Kd” value runs as follows: under setting [3], 461 nM; under setting [4], 753 nM.
Consider “GUGUUGGUAGGAUAUCCACCGACAAACAUGAGGAUCACCCAUGUGACGCUCCCUUGUCUUGGAGAAGGGCCGGCAU”, for which the “apparent Kd” value under setting [3] was found to be 50.4 nM and the “apparent Kd” value under setting [4] is 49.1 nM.
As to “GAGAAGUCAGGAUAUCCAUGGCGGCACUUGCGUGGUGGCGUGGAGAAGGGACAUGAGGAUCACCCAUGUAAAGA”, the “apparent Kd” value is, setting by setting: under setting [3], 52.7 nM; under setting [4], 36.8 nM.
On to “UGUCGGAGCAGAGGAUAUUACAUGAGGAUCACCCAUGUAUGAACCAAUAGCUGGAAACAGCAAUGUAAGAAGGCUGCUCCGAAA”, for which the “apparent Kd” value under setting [3] stood at 12.3 nM and the “apparent Kd” value under setting [4] amounted to 176 nM.
On to “AAAAAGUCAGGAUAUAGCAAAGGUCACGAAAGUGACAAAGGCUAGAAGGGACAUGAGGAUCACCCAUGUAAAAA”, for which the “apparent Kd” value is, setting by setting: under setting [3], 31 nM; under setting [4], 39.1 nM.
The matching figures for “UAAUAUUUAUGAUAUUAUGACAGUAGAAGGCUAUACAUGUUGAUACAUGAGGAUCACCCAUGUAUAGAGGAUAUAUACAUAUAU”: 681 nM and 315 nM.
As to “AGAAAGUCAGGAUAUCAGAAUAAGUCGAAAACGACUAGUAAUGAGAAGGGACAUGAGGAUCACCCAUGUAAGAA”, the “apparent Kd” value under setting [3] is 30.6 nM and the “apparent Kd” value under setting [4] was determined as 37.4 nM.
As for “GAUUACAAGUAAGGAUAUGUAUAUGAAACAUAUACAGAAGGUACAUGAGGAUCACCCAUGUUCUUGCAACGCGAAUAUGUAAUC”, the “apparent Kd” value came out at 17.2 nM under setting [3] and 21.6 nM under setting [4].
Turning to “GACAUACAUGAGGAUCACCCAUGUUCAGACGGGCAAGGAUAUGUGUGGAAACCAUACUAUACAGAAGGUGUCUGUC”, the “apparent Kd” value runs as follows: under setting [1], 26.5 nM; under setting [2], 17.6 nM.
For “UGGAUGGUAUGAGGAUAUGCGCGCGAAACGCGCGCAGAAGGCAUGUCAAUAGACAUGAGGAUCACCCAUGUACUAUCCAUCCAC” the same measures were 121 nM and 9.41 nM.
Take “AAAUCCGCUGAGGAUAUCAUGACUGAGAGGUCAUGAGAAGGCGGUACAUGAGGAUCACCCAUGUCUAUGGGCAA”: the “apparent Kd” value runs as follows: under setting [3], 492 nM; under setting [4], 454 nM.
Take “CCUAAGCGAAUCAAGAUGGAUAGAACAUGAGGAUCACCCAUGUAGGAUAUGCUACACAAAGUGUAGCAGAAGGACAAGCUUAGG”: the “apparent Kd” value runs as follows: under setting [3], 25.9 nM; under setting [4], 40.5 nM.
With “CAUUAAUUGAUUAUUGAAUAUUUACAGGAUAUGUAACAUGAGGAUCACCCAUGUAAACAUGGAUUACAGAAGGGUAUUUAUAGA”, the “apparent Kd” value reads like this: under setting [3], 37 nM; under setting [4], 26.1 nM.
For the sequence “UUAUACGCUGAGGAUAUUAUCACUGAGAGGUGAUGAGAAGGCGGUACAUGAGGAUCACCCAUGUCUAUGGGCAG”, the “apparent Kd” value by setting is: under setting [3], 282 nM; under setting [4], 240 nM.
On to “AAUUAACAUGAGGAUCACCCAUGUGAGGAUAUGGUAUUACUUGGACAGCUAUGAUCUACCAGAAGGCACAUCUA”, for which the “apparent Kd” value under setting [3] came out at 24.4 nM and the “apparent Kd” value under setting [4] amounted to 44.8 nM.
On to “UUGGUGUACGUAGGAUAUGUAGGAUAUUCCUACAUGAGGAUCACCCAUGUUUACAUGGAAGAAGGACAGAAGGACGUGCACCAU”, for which the “apparent Kd” value under setting [1] is 1280 nM and the “apparent Kd” value under setting [2] was 15.2 nM.
For the sequence “CCCACGUGUGCAGGAUAUCCCACGAGCACAACAUGAGGAUCACCCAUGUACCUGAGUCUCGGAACGGAGAAGGGUACAUGUUAU”, the “apparent Kd” value was determined as 72.4 nM under setting [1] and 69.1 nM under setting [2].
For “GGGUACAUCGGAGGAUAUCAUGUAAAUACAUGAGGAUCACCCAUGUCGAUGGAGACAUCGGAGAUUGAGAAGGACGAUGUACCG” the same measures were 320 nM and 14 nM.
On to “UUGUUAUAUGUAGGAUAUGCAUAUUAUUAUUAUGCAGAAGGACAUGAGGAUCACCCAUGUAUAUUAUUAUUAUAUAUUAUAUAU”, for which the “apparent Kd” value is, setting by setting: under setting [3], 28.3 nM; under setting [4], 41.6 nM.
On to “CAGUAAUUCGAAGGAUAUGGUUACAUGAGGAUCACCCAUGUAUGAUUUGUGAUCUUAAAAUUGAUCCAGAAGGUCGAAUUACUG”, for which the “apparent Kd” value under setting [3] is 206 nM and the “apparent Kd” value under setting [4] amounted to 330 nM.
As for “GAAGCAUGCAAUAACAUGAGGAUCACCCAUGUGAAAACACGUGAGGAUAUUGAUCUGAAGAAGAUCGAGAAGGCACCGUGCUAA”, the “apparent Kd” value reads like this: under setting [1], 13.4 nM; under setting [2], 9.92 nM.
As to “CCCUCACAUGAGGAUCACCCAUGUCAGGAUAUCUAGUCAGACAGUAUAGCACUGCUGAAGAGAAGGGACGUAAA”, the “apparent Kd” value is, setting by setting: under setting [3], 16.4 nM; under setting [4], 20 nM.
With “UUUACAUGAGGAUCACCCAUGUCUGUCACACGGAGGUGCAAUCAGGAUAUGAUCUCAAGAAUGAAUUAGAAGGGAUAGGGAGGG”, the “apparent Kd” value was determined as 187 nM under setting [1] and 234 nM under setting [2].
For the sequence “GCACAUGAUACAGGAUAUGUUUUGGAUUUUAUAUGCAGUUAUUUUAUUUUGACAGAAGGGUAUACAUGAGGAUCACCCAUGUGC”, the “apparent Kd” value is, setting by setting: under setting [3], 76.3 nM; under setting [4], 48.1 nM.
With “GCGUAAUAGGUGUAGCUAGUCAUUCAAGAAGGGUGGAGAACAUGAGGAUCACCCAUGUGGUUUAUACAGGAUAUUGAUAUACGC”, the “apparent Kd” value worked out at 258 nM under setting [1] and 51.2 nM under setting [2].
For the sequence “GCACUUUUAUUUGAACCGUUUCGAACAUGAGGAUCACCCAUGUAGGAUAUGCUAAAAGUUGUGAUGCAGAAGGACAUUAAGUGC”, the “apparent Kd” value under setting [3] turned out to be 6.94 nM and the “apparent Kd” value under setting [4] was determined as 7.5 nM.
Regarding “CUGUUAUAGGUCCAGAAUUACAACAUGAGGAUCACCCAUGUGCAGGAUAUCGGGUUAAUAAACGACGAGAAGGGCAUAGUCACG”, the “apparent Kd” value runs as follows: under setting [3], 35.6 nM; under setting [4], 104 nM.
The matching figures for “UUUCGGCAUGUAGGAUAUGGAUCCGAUUAGGAUUUAGAAGGACAUGAGGAUCACCCAUGUGCAUUUAAUUGGUCAUUACCGUUU”: 58.5 nM and 95.2 nM.
Regarding “UAUUAGUAAGGAUAUGAGACGUAGGACGCAAGUCCUACGUCUCAGAAGGUACAUGAGGAUCACCCAUGUUUAUU”, the “apparent Kd” value is 18.1 nM under setting [3] and 24.4 nM under setting [4].
On to “UCAUGGUAGCAGGAUAUGCUUGUAAUUUUUUUUGCAGAAGGGCUUACAUGAGGAUCACCCAUGUGUUAGGUCUA”, for which the “apparent Kd” value is 32.8 nM under setting [3] and 46.7 nM under setting [4].
